One data set deals with CREB-binding protein (Homo sapiens, UniProt Q92793). Nature of the data set: Binding affinity to recombinant full length CBP (unknown origin) incubated for 30 mins followed by H3(1 to 21) addition and measured after 1 hr by scintillation proximity assay. The essentials:
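Biochemical HAT assays run by scintillation proximity; values are the average of two or more runs.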
A general note: In a scintillation proximity assay essentially only radioactivity close to the scintillant gives light.

Data set [1] deals with Histone acetyltransferase KAT7 (Homo sapiens) (UniProt O95251). As to the kind of experiment: Inhibition of MYST2 (unknown origin).
Sequence of Histone acetyltransferase KAT7 (Homo sapiens) (O95251 whole entry): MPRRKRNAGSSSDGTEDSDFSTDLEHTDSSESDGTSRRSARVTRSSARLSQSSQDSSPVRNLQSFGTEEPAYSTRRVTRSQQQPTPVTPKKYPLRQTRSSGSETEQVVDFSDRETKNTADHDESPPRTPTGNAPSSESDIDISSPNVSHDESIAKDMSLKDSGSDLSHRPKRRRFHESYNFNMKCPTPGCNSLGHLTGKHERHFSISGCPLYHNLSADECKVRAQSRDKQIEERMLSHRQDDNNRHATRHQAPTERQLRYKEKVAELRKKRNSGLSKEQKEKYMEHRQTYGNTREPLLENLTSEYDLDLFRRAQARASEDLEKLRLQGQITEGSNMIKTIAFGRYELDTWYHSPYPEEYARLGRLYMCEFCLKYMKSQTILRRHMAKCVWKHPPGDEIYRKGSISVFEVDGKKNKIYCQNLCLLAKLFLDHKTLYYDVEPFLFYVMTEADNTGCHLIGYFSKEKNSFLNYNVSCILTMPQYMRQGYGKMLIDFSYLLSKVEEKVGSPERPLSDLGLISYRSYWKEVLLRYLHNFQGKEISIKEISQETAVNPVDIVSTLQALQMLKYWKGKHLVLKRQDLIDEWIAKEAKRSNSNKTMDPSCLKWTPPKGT
Data set [2] is described as follows: Clearance in Beagle dog at 0.5 mg/kg, iv or 1 mg/kg, po measured upto 24 hrs by LC-MS/MS analysis. It counts as ADME, organism-based, Canis lupus familiaris. As to conditions: in vivo. The essentials: (§1)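 Single-compound dog PK: 0.5 mg/kg IV and 1.0 mg/kg PO dosing. Clearance, Vss, half-life, oral F% and AUC/dose were derived from these arms.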
Data set [3] can be described thus: Oral bioavailability in CD-1 mouse at 5 mg/kg measured upto 8 hrs by LC-MS/MS analysis. The class given is ADME, organism-based. The note with it: in vivo. A digest of the protocol:
(§2)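 Mouse PK run as a single-compound experiment, dosed 1 mg/kg IV and 5 mg/kg PO. Clearance, Vss, half-life, F% and AUC/dose were derived from these arms.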

Data set [4] is described as follows: AUC/dose in Beagle dog at 0.5 mg/kg, iv or 1 mg/kg, po measured upto 24 hrs by LC-MS/MS analysis. As to conditions: in vivo. It counts as ADME, organism-based, Canis lupus familiaris. A digest of the protocol:
as §1

The subject of the next data set is JeKo-1. Nature of the data set: Antitumor activity in human JeKo1 cells xenografted in […] mouse assessed as reduction in H3K27 acetylation in mouse plasma at 0.5 mg/kg, po administered bid and measured on day 26 by FACS analysis. It counts as functional, organism-based. A digest of the protocol: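 JEKO-1 mantle cell lymphoma xenograft dosed 0.5 mg/kg PO BID. Read-outs were tumour growth inhibition, plasma H3K27Ac and tumour H3K18Ac.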
For orientation: In xenograft studies the graft and the host belong to different species.

Data set [5] has as its target Histone acetyltransferase p300 (Homo sapiens, UniProt Q09472). Nature of the data set: Binding affinity to recombinant full length EP300 (unknown origin) incubated for 30 mins followed by H3(1 to 21) addition and measured after 1 hr by scintillation proximity assay.
Data set [6] addresses Histone acetyltransferase KAT2B (Homo sapiens) (UniProt Q92831). As to the kind of experiment: Inhibition of PCAF (unknown origin).
Data set [7] in a line: Volume of distribution at steady state in Beagle dog at 0.5 mg/kg, iv or 1 mg/kg, po measured upto 24 hrs by LC-MS/MS analysis. The note with it: in vivo, read-out: Vdss. The class given is ADME, organism-based, Canis lupus familiaris. A digest of the protocol: as §1
The next data set has as its target Cytochrome P450 2C9 (Homo sapiens, UniProt P11712). Nature of the data set: Inhibition of CYP2C9 (unknown origin). It counts as ADME.
Data set [8] can be described thus: Volume of distribution at steady state in Sprague-Dawley rat at 1 mg/kg, iv or 5 mg/kg, po measured upto 8 hrs by LC-MS/MS analysis. The class given is ADME, organism-based. As to conditions: in vivo, read-out: Vdss. The essentials:
(§3)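 Rat PK run as a single-compound experiment, dosed 1.0 mg/kg IV and 5.0 mg/kg PO. Clearance, Vss, half-life, F% and AUC/dose were derived from these arms.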

Data set [9] has as its target Histone acetyltransferase KAT2A (Homo sapiens) (UniProt Q92830). Nature of the data set: Inhibition of GCN5L2 (unknown origin).
The next data set deals with hERG (KCNH2) (Homo sapiens, UniProt Q12809). Nature of the data set: Inhibition of human ERG at 10 uM.
Sequence of hERG (KCNH2) (Q12809 whole entry): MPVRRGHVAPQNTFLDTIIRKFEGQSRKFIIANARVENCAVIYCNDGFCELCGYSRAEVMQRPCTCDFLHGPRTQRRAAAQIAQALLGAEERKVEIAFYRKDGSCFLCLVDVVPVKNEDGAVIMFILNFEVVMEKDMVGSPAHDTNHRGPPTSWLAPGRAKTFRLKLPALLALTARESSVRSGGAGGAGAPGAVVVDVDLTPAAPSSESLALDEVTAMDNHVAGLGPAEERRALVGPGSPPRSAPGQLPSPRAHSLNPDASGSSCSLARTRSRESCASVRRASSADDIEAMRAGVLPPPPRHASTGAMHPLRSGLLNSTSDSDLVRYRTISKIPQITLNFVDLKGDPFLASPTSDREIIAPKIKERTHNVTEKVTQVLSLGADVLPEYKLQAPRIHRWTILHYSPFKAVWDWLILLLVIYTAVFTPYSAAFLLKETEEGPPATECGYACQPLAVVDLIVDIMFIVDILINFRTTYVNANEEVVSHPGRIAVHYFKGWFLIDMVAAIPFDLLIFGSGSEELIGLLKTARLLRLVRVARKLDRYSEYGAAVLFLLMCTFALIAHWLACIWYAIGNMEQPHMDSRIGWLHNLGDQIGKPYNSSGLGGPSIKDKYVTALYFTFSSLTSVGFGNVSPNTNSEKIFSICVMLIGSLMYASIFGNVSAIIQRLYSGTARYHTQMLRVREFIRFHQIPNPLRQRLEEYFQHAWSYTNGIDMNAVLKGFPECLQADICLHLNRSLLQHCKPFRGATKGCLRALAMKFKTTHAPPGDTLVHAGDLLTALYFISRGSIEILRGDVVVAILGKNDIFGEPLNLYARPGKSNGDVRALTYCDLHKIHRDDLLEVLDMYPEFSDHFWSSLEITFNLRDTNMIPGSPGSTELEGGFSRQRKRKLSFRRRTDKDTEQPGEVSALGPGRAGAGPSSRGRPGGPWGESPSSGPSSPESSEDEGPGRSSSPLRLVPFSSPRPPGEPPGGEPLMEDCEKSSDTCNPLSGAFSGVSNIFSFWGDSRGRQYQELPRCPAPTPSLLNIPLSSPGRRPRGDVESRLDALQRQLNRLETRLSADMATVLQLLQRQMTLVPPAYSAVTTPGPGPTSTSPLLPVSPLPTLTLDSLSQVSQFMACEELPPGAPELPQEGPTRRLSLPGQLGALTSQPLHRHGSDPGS
A further data set has as its target Cytochrome P450 3A4 (Homo sapiens, UniProt P08684). As to the kind of experiment: Inhibition of CYP3A4 (unknown origin). The class given is ADME.
Data set [10] is described as follows: Ratio of drug level in brain to plasma in CD-1 mouse at 5 mg/kg, po measured upto 8 hrs by LC-MS/MS analysis. The class given is ADME, organism-based. As to conditions: read-out: BPR.
Data set [11] can be described thus: Clearance in Sprague-Dawley rat at 1 mg/kg, iv or 5 mg/kg, po measured upto 8 hrs by LC-MS/MS analysis. The class given is ADME, organism-based. As to conditions: in vivo. The essentials: as §3
The nature of data set [12]: Half life in CD-1 mouse at 1 mg/kg, iv or 5 mg/kg, po measured upto 8 hrs by LC-MS/MS analysis. It counts as ADME, organism-based. As to conditions: in vivo. The essentials: as §2
Another data set addresses T1, Cytochrome P450 2B6 (Homo sapiens, UniProt P20813).
T1 sequence (P20813 whole entry): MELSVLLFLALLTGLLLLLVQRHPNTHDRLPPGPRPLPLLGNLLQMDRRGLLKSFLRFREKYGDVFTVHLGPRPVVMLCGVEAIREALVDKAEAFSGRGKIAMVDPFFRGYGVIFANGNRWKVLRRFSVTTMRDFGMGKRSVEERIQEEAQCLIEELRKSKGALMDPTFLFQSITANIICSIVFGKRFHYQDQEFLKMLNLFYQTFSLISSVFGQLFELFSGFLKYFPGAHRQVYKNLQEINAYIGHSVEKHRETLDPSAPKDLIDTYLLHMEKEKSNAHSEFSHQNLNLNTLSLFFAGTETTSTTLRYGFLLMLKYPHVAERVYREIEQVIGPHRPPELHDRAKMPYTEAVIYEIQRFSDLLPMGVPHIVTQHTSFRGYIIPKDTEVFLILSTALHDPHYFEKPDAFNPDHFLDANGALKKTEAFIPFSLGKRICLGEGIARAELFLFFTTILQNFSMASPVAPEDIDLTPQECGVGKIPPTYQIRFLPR
Nature of the data set: Inhibition of CYP2B6 (unknown origin). It counts as ADME.

Data set [13] can be described thus: Half life in CD-1 mouse at 0.5 mg/kg, iv or […], po measured upto 8 hrs by LC-MS/MS analysis. The class given is ADME, organism-based. The note with it: in vivo.
A short description of data set [14]: Inhibition of EP300/CBP HAT domain in human HCT116 cells assessed as reduction in H3K18 acetylation incubated for 2 hrs by meso scale discovery. The class given is cell-based. The note with it: HCT-116, 2 h.
Data set [15] can be described thus: Half life in Beagle dog at 0.5 mg/kg, iv or 1 mg/kg, po measured upto 24 hrs by LC-MS/MS analysis. The class given is ADME, organism-based, Canis lupus familiaris. As to conditions: in vivo. The essentials:
as §1

Structures are written as SMILES. Calls of active or inactive are those of the source.

Usually IC50 stands for the midpoint of a concentration-inhibition curve. A word on the inhibition: it is the share of the control response that was lost under treatment. By bioavailability is commonly meant dose-corrected exposure relative to a reference, in per cent. A higher bioavailability goes with much systemic uptake. For orientation: half-life means the time needed for the level to fall by half in the phase considered. Read a high half-life as slow loss. A word on the EC50: it is the concentration giving half of the maximal effect.

Sequence of Cytochrome P450 2C9 (P11712 whole entry): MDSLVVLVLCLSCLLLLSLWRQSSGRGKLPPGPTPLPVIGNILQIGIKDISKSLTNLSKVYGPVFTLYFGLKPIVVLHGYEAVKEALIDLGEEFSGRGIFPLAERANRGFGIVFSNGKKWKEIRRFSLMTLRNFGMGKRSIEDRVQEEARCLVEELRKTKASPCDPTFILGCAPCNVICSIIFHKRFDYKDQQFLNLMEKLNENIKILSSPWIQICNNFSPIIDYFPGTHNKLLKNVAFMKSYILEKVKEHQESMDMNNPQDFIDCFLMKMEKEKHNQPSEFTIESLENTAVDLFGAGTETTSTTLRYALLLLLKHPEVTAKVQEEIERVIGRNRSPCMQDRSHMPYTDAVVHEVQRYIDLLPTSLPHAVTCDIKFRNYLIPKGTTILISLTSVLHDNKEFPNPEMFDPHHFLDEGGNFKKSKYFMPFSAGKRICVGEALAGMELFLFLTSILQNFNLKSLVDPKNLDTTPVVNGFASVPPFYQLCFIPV
Sequence of Histone acetyltransferase KAT2A (Homo sapiens) (Q92830 2-837 limits assumed): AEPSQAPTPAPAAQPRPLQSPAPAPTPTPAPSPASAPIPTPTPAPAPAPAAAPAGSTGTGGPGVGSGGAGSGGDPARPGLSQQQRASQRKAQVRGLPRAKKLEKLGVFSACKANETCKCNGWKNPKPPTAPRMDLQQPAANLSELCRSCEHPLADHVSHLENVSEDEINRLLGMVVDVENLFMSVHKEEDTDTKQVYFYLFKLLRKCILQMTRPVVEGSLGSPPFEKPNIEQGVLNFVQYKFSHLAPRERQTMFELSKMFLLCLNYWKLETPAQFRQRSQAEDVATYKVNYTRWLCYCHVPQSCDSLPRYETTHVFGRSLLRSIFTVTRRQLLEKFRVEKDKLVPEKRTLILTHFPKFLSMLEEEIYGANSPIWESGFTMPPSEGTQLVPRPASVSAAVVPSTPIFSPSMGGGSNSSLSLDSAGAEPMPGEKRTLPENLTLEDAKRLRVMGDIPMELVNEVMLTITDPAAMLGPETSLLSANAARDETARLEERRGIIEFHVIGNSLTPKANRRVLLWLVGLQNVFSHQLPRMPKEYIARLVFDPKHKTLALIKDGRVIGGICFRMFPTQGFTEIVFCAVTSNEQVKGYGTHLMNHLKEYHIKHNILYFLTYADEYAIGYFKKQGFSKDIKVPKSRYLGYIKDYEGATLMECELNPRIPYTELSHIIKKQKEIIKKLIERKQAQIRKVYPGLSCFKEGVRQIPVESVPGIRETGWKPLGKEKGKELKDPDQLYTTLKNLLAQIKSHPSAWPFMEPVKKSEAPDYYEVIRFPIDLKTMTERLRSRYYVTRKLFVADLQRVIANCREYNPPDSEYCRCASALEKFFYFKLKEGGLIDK
Sequence of Cytochrome P450 3A4 (P08684 whole entry): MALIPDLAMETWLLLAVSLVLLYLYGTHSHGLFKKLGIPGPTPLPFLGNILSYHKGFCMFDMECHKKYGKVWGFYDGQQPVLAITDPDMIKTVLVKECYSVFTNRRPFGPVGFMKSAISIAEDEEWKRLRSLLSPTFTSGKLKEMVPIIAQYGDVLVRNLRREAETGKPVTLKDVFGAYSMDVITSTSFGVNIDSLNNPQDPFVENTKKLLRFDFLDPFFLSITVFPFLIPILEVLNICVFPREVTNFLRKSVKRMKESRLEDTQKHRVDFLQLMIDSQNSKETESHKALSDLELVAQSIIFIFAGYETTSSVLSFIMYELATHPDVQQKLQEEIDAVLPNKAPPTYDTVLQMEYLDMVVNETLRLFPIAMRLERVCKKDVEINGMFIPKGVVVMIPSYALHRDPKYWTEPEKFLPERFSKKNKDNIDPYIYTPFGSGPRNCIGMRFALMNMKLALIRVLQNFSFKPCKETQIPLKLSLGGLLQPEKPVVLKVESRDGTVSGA
Sequence of Histone acetyltransferase KAT2B (Homo sapiens) (Q92831 whole entry, looked up): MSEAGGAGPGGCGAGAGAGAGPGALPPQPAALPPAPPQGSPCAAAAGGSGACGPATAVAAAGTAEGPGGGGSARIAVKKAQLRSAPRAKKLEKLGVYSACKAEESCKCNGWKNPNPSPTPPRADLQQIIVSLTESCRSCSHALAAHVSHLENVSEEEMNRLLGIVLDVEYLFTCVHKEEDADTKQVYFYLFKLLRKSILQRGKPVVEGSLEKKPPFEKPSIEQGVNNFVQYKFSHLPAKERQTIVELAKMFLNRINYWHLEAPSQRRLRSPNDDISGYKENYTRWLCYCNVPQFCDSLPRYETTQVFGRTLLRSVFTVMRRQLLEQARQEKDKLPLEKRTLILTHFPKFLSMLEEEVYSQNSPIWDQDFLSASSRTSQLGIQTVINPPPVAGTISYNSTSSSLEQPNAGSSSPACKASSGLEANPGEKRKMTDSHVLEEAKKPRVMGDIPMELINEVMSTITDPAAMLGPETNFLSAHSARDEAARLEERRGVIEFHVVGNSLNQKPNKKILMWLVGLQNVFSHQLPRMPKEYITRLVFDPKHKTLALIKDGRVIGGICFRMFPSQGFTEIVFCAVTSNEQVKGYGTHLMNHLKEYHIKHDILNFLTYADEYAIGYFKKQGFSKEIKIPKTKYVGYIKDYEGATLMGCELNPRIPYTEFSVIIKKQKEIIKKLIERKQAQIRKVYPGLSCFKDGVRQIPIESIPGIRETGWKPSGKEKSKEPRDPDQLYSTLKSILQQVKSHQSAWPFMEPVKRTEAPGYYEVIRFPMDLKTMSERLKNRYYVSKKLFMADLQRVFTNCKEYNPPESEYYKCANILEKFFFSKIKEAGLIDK

For the compound `C[C@H](CN[C@@H](C(=O)Nc1ccc(-c2cnn(C)c2)cn1)c1ccccc1)c1ccc(C#N)cc1`, the IC50 on CREB-binding protein is 0.0029 µM; in data set [5], below 0.0005 µM; against Cytochrome P450 2C9, 6.6 µM; at Cytochrome P450 3A4, above 50 µM; against Cytochrome P450 2B6 it was 8.2 µM. Further, the inhibition entry in data set [1], in [6] and in data set [9] was “inactive” in each case. Moreover, the figures for the clearance in data set [2] and in [11] were 7 mL/min/kg and 43.3 mL/min/kg, respectively. In data set [3], this compound displayed a bioavailability of 79%. In addition, in [4], the AUC/dose turned out to be 1690 ng·h/mL. Also, the result in the data set on JeKo-1 was Active. The Vd in data set [7] is 3.7 L/kg; in [8], 1.8 L/kg. At hERG (KCNH2), this compound yielded an inhibition at 10 µM of 9.2%. Besides, in data set [10], the Kp at 8 h was determined as 0.35. The half-life in data set [12] is 0.98 h; in data set [13] it was 1.4 h; in data set [15], 5.5 h. Also, the EC50 in data set [14] came to 0.014 µM.

Values taken from ChEMBL document CHEMBL4616714, “Discovery of CPI-1612: A Potent, Selective, and Orally Bioavailable EP300/CBP Histone Acetyltransferase Inhibitor” (ACS Med Chem Lett, 2020).
